Experimental data gathered from unrelated publications.
Lines come from different studies, so protocols differ.
AMY2: Pancreatic alpha-amylase (AMY2, Sus scrofa, UniProt P00690)
D14: D14 (Arabidopsis thaliana, UniProt Q9SQR3)

C#Cc1cc(-c2cc(Nc3nc(N[C@@H](C)c4ccc(F)cn4)ncc3Cl)n[nH]2)ccc1C=O  inhibition (Ribosomal protein S6 kinase alpha-1 (RPS6KA1, Homo sapiens, UniProt Q15418); enzyme activity, inhibitor; 0.2 µM): 56.8%
CCCCC(=O)Nc1ccc(-c2ccc3ncn(CCC)c(=O)c3c2)cn1  remaining binding (Tyrosine-protein kinase Fer (FER, Homo sapiens, UniProt P16591); binding, competition with immobilised ligand; 0.5 µM): 100%
O=C1C[C@@H](c2ccccc2)Oc2cc(O)cc(O)c21  inhibition (AMY2; enzyme activity, inhibitor; 50 µM): 25.2%
CC1=CC(O/C=C2/C(=O)OC3c4ccccc4CC23)OC1=O (racemic)  ΔTm (D14; thermal stability, DSF; 10 µM): -7.04 °C
COc1cc(O)c2c(c1)O[C@H](c1ccccc1)CC2=O  inhibition (AMY2; enzyme activity, inhibitor; 50 µM, 30 min): 12.7%
C1=C/COCc2cc(ccc2OCCN2CCCC2)Nc2nccc(n2)-c2cccc(c2)COC/1  remaining binding (MAP kinase-activated protein kinase 5 (MAPKAPK5, Homo sapiens, UniProt Q8IW41); binding; 0.1 µM): 75%
CC1=C(/C=C/C(C)=C/C=O)C(C)(C)C[C@H](O)C1  ΔTm (D14; thermal stability, DSF; 50 µM): -3.04 °C
Cc1cc(O)c(-c2ccc([C@@H](C)CN(C)C)cc2)c2c1[nH]c(=O)c1sccc12  inhibition (Ribosomal protein S6 kinase alpha-1, C-terminal kinase domain (RPS6KA1, Homo sapiens, UniProt Q15418); enzyme activity, inhibitor; 0.1 µM): -4.95%
CC1=C(/C=C/C(C)=C/C=O)C(C)(C)CCC1  ΔTm (D14; thermal stability, DSF; 100 µM): -9.02 °C
O=c1c(O)c(-c2ccc(O)c(O)c2)oc2cc(O)cc(O)c12  inhibition (AMY2; enzyme activity, inhibitor; 50 µM): 94.1%
